Measured values published in ChEMBL document CHEMBL1122988, “Studies on antianaphylactic agents. 7. Synthesis of antiallergic 5-oxo-5H-[1]benzopyrano[2,3-b]pyridines” (1985).

Tests used:
Assay type in all cases: functional
Rattus norvegicus [1] = assay: Anti-passive cutaneous anaphylaxis activity in rat (intravenous administration); conditions: read-out: ID50 (the source's name)
Procedure, shortened: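 Male Sprague-Dawley rats (8 weeks, ~280 g) were sensitized passively. Antiserum was raised with egg albumin im plus killed B. pertussis ip, and diluted fourfold. Four 0.05-mL intradermal dorsal injections were given, with a 72-h latency. Challenge was iv with 5 mg egg albumin plus 10 mg Evans blue in 1 mL saline. Drug in saline or PEG 400 was given iv immediately before challenge. Dye leakage area was read at 30 min. ID50 came from a least-squares log dose–area fit.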

Rattus norvegicus [2] = assay: Compound was evaluated for anti passive cutaneous anaphylaxis activity in nonfasted rat, administered through intravenous route; conditions: oral, in the assay text read “oral” for “intravenous”, read-out: ID50 (the source's name)
Rattus norvegicus [3] = assay: Compound was evaluated for anti passive cutaneous anaphylaxis activity in nonfasted rats administered oral route; conditions: read-out: ID50 (the source's name)
Procedure, shortened: (§1)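 Homologous rat PCA in male Sprague-Dawley rats (8 weeks, ~280 g). Skin sites received 72 h of exposure to fourfold-diluted egg albumin antiserum. Drug was suspended in 5% gum arabic and given orally 5 min before iv challenge with egg albumin and Evans blue. Rats were bled 30 min later and dye leakage area (mm2) was measured. ID50 came from least-squares log dose regression, with Fieller fiducial limits.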

Rattus norvegicus [4] = assay: Compound was evaluated for anti passive cutaneous anaphylaxis activity in fasted rats administered oral route; conditions: read-out: ID50 (the source's name); procedure, shortened: as §1
Rattus norvegicus [5] = assay: Compound was evaluated for anti passive cutaneous anaphylaxis activity in fasted rat, administered through intravenous route; conditions: oral, in the assay text read “oral” for “intravenous”, read-out: ID50 (the source's name)

Row | SMILES | ED50 (Rattus norvegicus [1]) [mg/kg] | other results
1 | CNc1nc2oc3ccc(C(C)C)cc3c(=O)c2cc1C(=O)O | 0.39 | –
2 | CCc1ccc2oc3nc(N)c(C(=O)O)cc3c(=O)c2c1 | 0.14 | ED50 (Rattus norvegicus [2]): 5.4 mg/kg
3 | O=C(O)c1cnc2oc3ccccc3c(=O)c2c1 | 0.63 | –
4 | O=c1c2ccccc2oc2ncc(-c3nn[nH]n3)cc12 | 0.44 | –
5 | Cc1ccc2oc3nc(O)c(C(=O)O)cc3c(=O)c2c1 | 0.1 | –
6 | CCONc1nc2oc3ccc(C(C)C)cc3c(=O)c2cc1C(=O)O | 0.014 | –
7 | CONc1nc2oc3ccc(C(C)C)cc3c(=O)c2cc1C(=O)O | 0.0076 | ED50 (Rattus norvegicus [3]): 4.6 mg/kg; ED50 (Rattus norvegicus [4]): 0.59 mg/kg
8 | CCc1ccc2oc3nc(C)c(C(=O)O)cc3c(=O)c2c1 | 0.73 | –
9 | CCc1ccc(O)c(C(=O)c2cc(C(=O)O)c(C)nc2O)c1 | > 20 | –
10 | CCc1ccc2oc3nc(OC)c(C(=O)O)cc3c(=O)c2c1 | 0.5 | –
11 | COc1ccc2oc3nc(O)c(C(=O)O)cc3c(=O)c2c1 | 0.042 | –
12 | CC(C)c1ccc2oc3nc(O)c(C(=O)O)cc3c(=O)c2c1 | 0.02 | –
13 | O=C(O)c1cc2c(=O)c3ccccc3oc2nc1O | 0.62 | –
14 | CCc1ccc2oc3nc(O)c(C(=O)O)cc3c(=O)c2c1 | 0.041 | –
15 | CC(C)(C)c1ccc2oc3ncc(-c4nn[nH]n4)cc3c(=O)c2c1 | 0.047 | ED50 (Rattus norvegicus [3]): 6 mg/kg
16 | CCc1ccc2oc3ncc(-c4nn[nH]n4)cc3c(=O)c2c1 | 0.11 | ED50 (Rattus norvegicus [3]): 6.4 mg/kg

Row | SMILES | ED50 (Rattus norvegicus [1]) [mg/kg] | other results
17 | CC(C)c1ccc2oc3ncc(C(=O)O)cc3c(=O)c2c1 | 0.059 | ED50 (Rattus norvegicus [3]): 1.2 mg/kg
18 | Cc1cc(C)c2oc3ncc(-c4nn[nH]n4)cc3c(=O)c2c1 | 0.31 | –
19 | CC(C)c1ccc2oc3nc(N)c(-c4nn[nH]n4)cc3c(=O)c2c1 | 0.064 | –
20 | CONc1nc2oc3ccc(C(C)C)cc3c(=O)c2cc1-c1nn[nH]n1 | 0.19 | –
21 | CCCCONc1nc2oc3ccc(C(C)C)cc3c(=O)c2cc1C(=O)O | 0.028 | ED50 (Rattus norvegicus [3]): 3.5 mg/kg
22 | COc1cccc2c(=O)c3cc(C(=O)O)c(O)nc3oc12 | 0.1 | –
23 | COc1cccc2c(=O)c3cc(C(=O)O)c(N)nc3oc12 | 0.45 | –
24 | Cc1cc(C)c2oc3nc(O)c(C(=O)O)cc3c(=O)c2c1 | 0.12 | –
25 | O=c1c2cc(-c3nn[nH]n3)cnc2oc2ccc3ccccc3c12 | 0.84 | –
26 | CC(C)c1ccc2oc3nc(NO)c(C(=O)O)cc3c(=O)c2c1 | 0.018 | ED50 (Rattus norvegicus [3]): 1 mg/kg
27 | CC(C)c1ccc2oc3ncc(-c4nn[nH]n4)cc3c(=O)c2c1 | 0.0096 | ED50 (Rattus norvegicus [3]): 0.46 mg/kg; ED50 (Rattus norvegicus [4]): 0.034 mg/kg
28 | CCCCc1ccc2oc3nc(N)c(C(=O)O)cc3c(=O)c2c1 | 1.1 | –
29 | CCc1ccc2oc3ncc(C(=O)O)cc3c(=O)c2c1 | 0.034 | ED50 (Rattus norvegicus [5]): 0.18 mg/kg; ED50 (Rattus norvegicus [2]): 0.95 mg/kg
30 | CC(C)c1ccc2oc3nc(N)c(C(=O)O)cc3c(=O)c2c1 [AMLEXANOX] | 0.032 | ED50 (Rattus norvegicus [3]): 6.1 mg/kg; ED50 (Rattus norvegicus [4]): 0.73 mg/kg
31 | O=C([O-])c1cc(=O)c2c(OCC(O)COc3cccc4oc(C(=O)[O-])cc(=O)c34)cccc2o1.[Na+].[Na+] [CROMOLYN SODIUM] | 1.4 | –
